The source made the active and inactive calls. No cut-off for these calls is given here. Residues, ends and D or L forms follow the SMILES beside them. *: point of attachment. Boc = CC(C)(C)OC(=O)*

One series deals with SK-OV-3. Briefly: Cytotoxicity against human SKOV3 cells assessed as reduction in cell viability after 48 hrs by neutral red uptake assay. The class given is cell-based. To be noted: sk-ov-3, 48 h. The method, boiled down: (§1)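 Cells seeded at 25 000 per well and grown 24 h to confluence, then exposed to peptides up to 10 μg/mL for 48 h; viability by modified neutral red uptake; doxorubicin positive control, DMSO negative control.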

For another series, the system named is Escherichia coli. Description: Antibacterial activity against Escherichia coli ATCC 35218 after 16 to 20 hrs by alamar blue dye based CLSI method. Format: functional. In general terms: Alamar Blue is a resazurin reagent that responds to reducing activity.
Series [1] relates to Cryptococcus neoformans. Description: Induction of membrane permeabilization in Cryptococcus neoformans ATCC 350 after 1 hr using FITC labeled compound by confocal microscopic analysis. Format: functional.
A further series has as its system Vero. Briefly: Cytotoxicity against African green monkey Vero cells assessed as reduction in cell viability after 48 hrs by neutral red uptake assay. The class given is cell-based. The following applies: chlorocebus sabaeus. In a few lines:
as §1

Another series relates to SK-MEL. Description: Cytotoxicity against human SK-MEL cells assessed as reduction in cell viability after 48 hrs by neutral red uptake assay. Format: cell-based. In a few lines:
as §1

In another series the test system is Candida. Briefly: Antifungal activity against Candida. The class given is functional.
Another series deals with LLC-PK1. Briefly: Cytotoxicity against pig LLC-PK1 cells assessed as reduction in cell viability after 48 hrs by neutral red uptake assay. To be noted: llc-pk1, 48 h. Format: cell-based, Sus scrofa. In a few lines:
as §1

For the next series, the system named is Aspergillus. Briefly: Antifungal activity against Aspergillus. The class given is functional.
The test system of a further series is BT-549. Description: Cytotoxicity against human BT549 cells assessed as reduction in cell viability after 48 hrs by neutral red uptake assay. The class given is cell-based. To be noted: bt-549, 48 h. The method, boiled down: as §1
Series [2] concerns Cryptococcus neoformans. Description: Antifungal activity against Cryptococcus neoformans ATCC 90113 after 70 to 74 hrs by alamar blue dye based CLSI method. The class given is functional.
Series [3] concerns Cryptococcus neoformans. Briefly: Fungicidal activity against Cryptococcus neoformans ATCC 350 at antifungal MIC after 4 hrs by time kill assay. The class given is functional.

One may read the IC50 as the concentration needed to halve the response being measured. For the compound `N[C@@H](Cc1c[nH]c(-c2ccccc2)n1)C(=O)N[C@@H](Cc1c[nH]c2ccccc12)C(=O)N[C@@H](Cc1c[nH]c(-c2ccccc2)n1)C(=O)NCc1ccccc1`, the Activity in the series with SK-OV-3, with Vero, with SK-MEL, in the series with LLC-PK1 and in the series on BT-549 was more than 10 µg/mL throughout. In addition, the result with Escherichia coli, in the series on Cryptococcus neoformans [1], in the series on Candida and in the series on Aspergillus was inactive. For the same compound, the 50% inhibitory concentration (IC50) in the series with Cryptococcus neoformans [2] is more than 20 µg/mL.
Take `COC(=O)[C@H](Cc1c[nH]cn1)NC(=O)[C@H](Cc1c[nH]c2ccccc12)NC(=O)[C@H](Cc1c[nH]cn1)NC(=O)OC(C)(C)C` (Boc-His-Trp-His-OMe): the Activity in the series with SK-OV-3, in the series with Vero, in the series with SK-MEL, in the series with LLC-PK1 and in the series on BT-549 was more than 10 µg/mL each time. Besides, the outcome in the series on Escherichia coli, with Candida, in the series on Cryptococcus neoformans [3] and with Aspergillus was inactive. The half-maximal inhibitory concentration (IC50) in the series with Cryptococcus neoformans [2] was more than 20 µg/mL.

Source of the values: ChEMBL document CHEMBL4011658 (J Med Chem, 2017).
